In the library only some 2.6% were active in any assay of this set; here they are far more common.
Yeast lifespan up = yeast lifespan extension; S. cerevisiae growth with nicotinamide, OD615; deaD strain in restrictive glucose medium; inhibition of the nicotinamide effect, % at 10 µM; 0.68% of 130,000 active; AID 775;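 active = inhibition above a set limit, placed 3 SD over the median of all compounds, cut at about 26% in these data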
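Test system – modified budding yeast, DeaD strain · Compound – single dose 10 µM compound, 0.25% DMSO · Times – culture preincubation 4 h, compound exposure 48 h, both 30 °C · Detection – optical density (absorbance) at 615 nm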
RAM network inh = blocks the yeast RAM network; S. cerevisiae dse1pr::URA3 reporter, 5-FOA growth OD615, 2 d; analog-sensitive cbk1-as2 kinase mutant strain; inhibition, % at 50 µM; 1.8% of 190,000 active;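 active = inhibition above a set limit, 3 SD over mean compound inhibition, cut at about 8.4% in these data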;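 also: inhibition rescues growth on 5-FOA so higher OD means more RAM inhibition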
BB579 growth dn = chemicals that inhibit yeast BB579 growth in restrictive medium (lifespan-shortening candidates). S. cerevisiae BB579 growth, OD615, 48 h. inhibition, % at 10 µM. 0.51% of 140,000 active;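 active = inhibition above a set limit, 3 SD over the mean compound inhibition, cut at about 44% in these data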
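Assay system: S. cerevisiae DeaD strain BB579 yeast. Medium: CSMM-D restrictive synthetic medium containing dextrose (glucose). Times: 4 h cell preincubation, 48 h compound exposure, 30 °C humidified. Signal: OD615 turbidity measurement. Benchmarks: positive control amphotericin B 10 µg/mL.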
RAM efflux-def = RAM network inhibition, efflux-deficient strain | shares compounds with RAM network inh | S. cerevisiae efflux-deficient reporter strain, 5-FOA growth OD615, 2 days | max inhibition, % | 1,200 tested, under 10 active | AID 1305; call rule not given here
Large screens that a line does not name were inactive (follow-up assays come after a bar, where shown).

Cc1cc(Cl)ccc1NC(=S)NCCN1CCOCC1	none
COc1ccc(NS(=O)(=O)c2cc([N+](=O)[O-])ccc2N/N=C\c2c(C)[nH]c3ccccc23)cc1	none
CC(C)OCCCn1c(=N)c(C(N)=S)cc2c(=O)n3ccccc3nc21	none
Cc1ccc(NC(=O)COC(=O)CCC(=O)c2ccc(C(C)(C)C)cc2)c([N+](=O)[O-])c1	RAM network inh 14 | RAM efflux-def inactive
CCOC(=O)Cn1nc(C)c(NC(=O)c2ccc([N+](=O)[O-])c(C)c2)c1C	none (no result: Yeast lifespan up, BB579 growth dn)
COc1ccc(Cn2nnnc2C(C(C)C)N(Cc2ccco2)Cc2cccs2)cc1 (stereo not drawn)	RAM network inh 12 | RAM efflux-def inactive
COc1cc(S(=O)(=O)Nc2ccccc2)ccc1N=Cc1c(C)[nH]n(-c2ccc(C)cc2)c1=O	RAM network inh 13 | RAM efflux-def inactive
CCc1ccccc1N/C(=N\S(=O)(=O)c1ccccc1)C(F)(F)F	Yeast lifespan up 30
COC(=O)c1cc(NC(=O)CN(c2ccccc2OC)S(=O)(=O)c2ccccc2)ccc1Cl	none
COc1cc(/C=N/OCC(=O)NC23CC4CC(CC(C4)C2)C3)ccc1OCc1ccccc1	RAM network inh 12 | RAM efflux-def inactive
CC(=O)N(/N=C/c1cccc(C)c1)c1nc(-c2ccc(Br)cc2)cs1	none
O=[N+]([O-])c1ccccc1NCCNS(=O)(=O)c1ccc(Cl)cc1	none
Cc1c(C(=O)NCCSCc2ccccc2Cl)cccc1[N+](=O)[O-]	none
COC(=O)C1=C(C)N=c2s/c(=C/c3ccoc3)c(=O)n2C1c1ccccc1 (stereo not drawn)	none
Cc1oc(-c2cc(Cl)cc(Cl)c2)cc1C(=O)NCCc1ccccc1	RAM network inh 13 | RAM efflux-def inactive
N#Cc1c(N)nc2c3c(sc(=N)c2c1N)NC(=O)CC3c1ccccc1 (stereo not drawn)	none
Cc1ccc(SCC(=O)Nc2ccc(F)cc2[N+](=O)[O-])cc1C	RAM network inh 15 | RAM efflux-def inactive
O=c1c(-c2nnc(SCc3ccc(Cl)cc3Cl)o2)cccn1Cc1ccccc1	RAM network inh 12 | RAM efflux-def inactive
CC(=O)Nc1ccccc1NS(=O)(=O)c1ccc(Cl)cc1	none
COc1ccc(-c2nnc(SCc3ccccc3F)o2)cc1	none
CCOc1ccccc1NC(=O)COC(=O)CSc1ccc(Cl)cc1	none
CC(C)CN(CCCNC(=O)CN1C(=O)COc2ccc(S(=O)(=O)N3CCCC3)cc21)CC(C)C	none (no result: Yeast lifespan up, BB579 growth dn)
FC(F)(F)c1cccc(NC(=S)NC(c2ccccc2)c2ccccc2)c1	RAM network inh 16 | RAM efflux-def inactive
S=C(NCCC(c1ccccc1)c1ccccc1)Nc1ccccc1Cl	RAM network inh 15 | RAM efflux-def inactive
Cc1ccccc1NC(=O)c1sc(NC(=O)COc2ccccc2)c(C#N)c1C	none
Cc1ccc(CC(=O)Nc2nc3ccccc3s2)cc1	none
CCN=c1scc(-c2cccs2)n1/N=C/c1cc(OC)ccc1O	RAM network inh 12 | RAM efflux-def inactive
COc1ccc2c(c1)CCc1c(C(=O)NCCc3ccc(OC)c(OC)c3)noc1-2	RAM network inh 14 | RAM efflux-def inactive
Cc1cc(=O)[nH]c(Sc2c(-c3ccccc3)c3ccccc3[nH]c2=O)n1	RAM network inh 8.7
CCCCN1C=CC(=C2C(=O)c3ccccc3C2=O)C=C1	none (no result: Yeast lifespan up, BB579 growth dn)
CC(=O)Nc1ccc(NC(=O)Cc2ccc(S(=O)(=O)N3CCCCC3)s2)cc1	none
CCOC(=O)c1ccc(Oc2ccc(C(F)(F)F)cn2)cc1	none (no result: Yeast lifespan up, BB579 growth dn)
CSc1nc(=O)n2cc(C)ccc2n1	none (no result: Yeast lifespan up, BB579 growth dn)
Cc1ncc(CN2CCC(CO)(CCc3ccccc3)CC2)s1	none (no result: Yeast lifespan up, BB579 growth dn)
CC(=O)n1cc(-c2ccncc2)c2ccccc21	none
Cc1ccc(N/C(SCc2ccccc2C)=C(/C#N)C(=O)NCc2ccco2)cc1C	none
O=[N+]([O-])c1ccc(N/N=C/c2c[nH]c3ccccc23)cc1	none
CC(C)S(=O)(=O)C1=NSC2=NC(=O)/C(=C\c3ccc(-c4cccc(C(=O)O)c4)o3)C(=N)N21	none (no result: Yeast lifespan up, BB579 growth dn)
Cc1ccccc1OCCC(=O)Nc1cccc(S(=O)(=O)Nc2ccccc2Cl)c1	RAM network inh 17 | RAM efflux-def inactive
O=[N+]([O-])c1ccc(C2Nc3cccc4cccc(c34)N2)cc1	RAM network inh 12 | RAM efflux-def inactive
Cc1cc(C)c(OCCNC(=O)c2ccccc2Sc2ccccc2C#N)c(C)c1	RAM network inh 20 | RAM efflux-def inactive
Cc1noc(/C=C/N(C)C)c1S(=O)(=O)N1CCN(c2ccccc2)CC1	none
Cc1ccccc1NC1=NCC(c2ccc([N+](=O)[O-])cc2)S1 (stereo not drawn)	none (no result: Yeast lifespan up, BB579 growth dn)
COc1cccc(Oc2nnnn2-c2ccccc2)c1	none
Oc1c(C=NCc2ccccc2)sc2ccccc12	none (no result: Yeast lifespan up, BB579 growth dn)
CCOc1ccccc1OCC(=O)NCCc1ccc(S(N)(=O)=O)cc1	none (no result: Yeast lifespan up, BB579 growth dn)
Cc1cc(NC(=O)CCSc2ccccc2)ccc1Br	RAM network inh 14 | RAM efflux-def inactive
CC(C)S(=O)(=O)C1=NSC2=NC(=O)/C(=C\c3ccc(-c4ccccc4)o3)C(=N)N21	RAM network inh 14 | RAM efflux-def inactive
Cc1ccc(S(=O)(=O)n2nc(-c3ccc(Cl)cc3)nc2NCc2ccco2)cc1	RAM network inh 15 | RAM efflux-def inactive
COc1ccc(S(=O)(=O)/N=C2/C=CC(=O)C(C)=C2C)cc1	none
Cc1ccc(S(=O)(=O)N2CCCCC2C(=O)NCc2ccco2)cc1 (stereo not drawn)	none
COc1cc(OC)cc(-c2nnc(SCC(=O)Nc3cccc(C(=O)O)c3)s2)c1	none (no result: Yeast lifespan up, BB579 growth dn)
Cc1ccc(NC(=O)COC(=O)COc2ccc(Cl)cc2C)c([N+](=O)[O-])c1	RAM network inh 12 | RAM efflux-def inactive
O=C1c2cccc3c([N+](=O)[O-])ccc(c23)C(=O)N1c1ccccn1	none
CCOc1ccc(Br)cc1CNc1ccc2c(c1)OCCO2	none (no result: Yeast lifespan up, BB579 growth dn)
COc1ccc(/C=C/C(=O)c2ccc(O)cc2)cc1COc1ccc(F)cc1	none
COc1cccc(NC(=O)CSc2nc3ccccc3cc2Cc2ccccc2)c1	none
O=C(CN(Cc1cccs1)S(=O)(=O)c1ccc(S(=O)(=O)NC2CCCCC2)cc1)Nc1ccccc1	RAM network inh 14 | RAM efflux-def inactive
COc1cccc(-n2nnnc2SCC(=O)Nc2ccc3c(c2)OCCO3)c1	none
CC1CCCCN1S(=O)(=O)c1ccc(S(=O)(=O)N(Cc2ccccc2)Cc2ccco2)cc1 (stereo not drawn)	RAM network inh 14 (no result: Yeast lifespan up) | RAM efflux-def inactive
NS(=O)(=O)c1ccc(O)c(N2C(=O)c3cccc4c(C(=O)c5ccccc5)ccc(c34)C2=O)c1	none (no result: Yeast lifespan up, BB579 growth dn)
O=c1[nH]c(SCc2c(Cl)cccc2Cl)nc2ccccc12	none (no result: Yeast lifespan up, BB579 growth dn)
O=C(Nc1ccc(Br)cc1)c1cccc(S(=O)(=O)Nc2cnc3ccccc3c2)c1	RAM network inh 15 | RAM efflux-def inactive
S=C(NCCC(c1ccccc1)c1ccccc1)Nc1ccc(Cl)cc1	none
COc1ccc(Cn2nnnc2C(c2cccs2)N2CCOCC2)cc1 (stereo not drawn)	none

Screens: PubChem BioAssay, SRMLSC
